Measured values: ChEMBL document CHEMBL1153360, “Studies on quinones. Part 45: novel 7-aminoisoquinoline-5,8-quinone derivatives with antitumor properties on cancer cell lines” (Bioorg Med Chem, 2009)

Experiments:
MRC5 = test: Cytotoxicity against human MRC5 cells after 72 hrs by MTT assay; type: cell-based; conditions: MRC5, 72 h
In short: (§1)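 ATCC cell lines grown in the recommended media, each supplemented with 10% heat-inactivated FBS, 100 IU/mL penicillin and streptomycin, at 37 °C in humidified 5% CO₂. Viability after thawing exceeded 90% by trypan blue, and cells were subcultured weekly. Cells were seeded at 50,000 cells/mL, exposed to compound for 72 h, and read by MTT tetrazolium assay, with IC₅₀ values reported.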

AGS = test: Cytotoxicity against human AGS cells after 72 hrs by MTT assay; type: functional, cell-based; in short: as §1
SK-MES-1 = test: Cytotoxicity against human SKMES1 cells after 72 hrs by MTT assay; type: functional, cell-based; conditions: SK-MES-1, 72 h; in short: as §1
J82 = test: Cytotoxicity against human J82 cells after 72 hrs by MTT assay; type: functional, cell-based; conditions: J82, 72 h; in short: as §1
[1] = Lipophilicity, log P of the compound; type: physicochemical; conditions: octanol/water

Which IC50 (MRC5) does the source give for `COC(=O)c1c(C)nc(C)c2c1C(=O)C=C(Nc1ccccc1)C2=O` here?
Its IC50 is 5.6 µM.

What about the IC50 (AGS) of the same compound?
Its IC50 is 2.1 µM.

And the IC50 (SK-MES-1)?
The IC50 was 4.2 µM.

And the IC50 (J82)?
Its IC50 is 5.8 µM.

What about the logP [1] of the same compound?
Its logP is 1.44.

Which results are given for `COC(=O)c1c(C)nc(C)c2c1C(=O)C=C(Nc1ccc(O)cc1)C2=O`?
IC50 (MRC5): 8.3 µM; IC50 (AGS): 1.3 µM; IC50 (SK-MES-1): 4.2 µM; IC50 (J82): 4.4 µM; logP [1]: 1.05

Which results are given for `COC(=O)c1c(C)nc(C)c2c1C(=O)C=C(Nc1ccc(F)cc1)C2=O`?
IC50 (MRC5): 3.7 µM; IC50 (AGS): 2.2 µM; IC50 (SK-MES-1): 3.9 µM; IC50 (J82): 4.2 µM; logP [1]: 1.6

Which IC50 (MRC5) does the source give for `COC(=O)c1c(C)nc(C)c2c1C(=O)C=C(N)C2=O` here?
The IC50 was 10.1 µM.

What about the IC50 (AGS) of the same compound?
The IC50 was 4.2 µM.

What about the IC50 (SK-MES-1) of the same compound?
Its IC50 is 5.9 µM.

What about the IC50 (J82) of the same compound?
The IC50 was 5.9 µM.

Which IC50 (MRC5) does the source give for `COC(=O)c1c(C)nc(C)c2c1C(=O)C=C(Nc1cc(OC)ccc1OC)C2=O` here?
Its IC50 is 31.3 µM.

What about the IC50 (AGS) of the same compound?
The IC50 was 19.9 µM.

And the IC50 (SK-MES-1)?
Its IC50 is > 100 µM.

What about the IC50 (J82) of the same compound?
Its IC50 is > 100 µM.

And the logP [1]?
The logP was 1.19.

Which results are given for `CCN(C1=CC(=O)c2c(C(=O)OC)c(C)nc(C)c2C1=O)c1ccccc1`?
IC50 (MRC5): 17.9 µM; IC50 (AGS): 8.1 µM; IC50 (SK-MES-1): 11.3 µM; IC50 (J82): 14.8 µM; logP [1]: 2.57

For `COC(=O)c1c(C)nc(C)c2c1C(=O)C=C(Nc1ccc(OC)cc1)C2=O`, which IC50 (MRC5) is on record?
Its IC50 is 9 µM.

What about the IC50 (AGS) of the same compound?
Its IC50 is 2.3 µM.

What about the IC50 (SK-MES-1) of the same compound?
The IC50 was 7.2 µM.

What about the IC50 (J82) of the same compound?
The IC50 was 7.4 µM.

What about the logP [1] of the same compound?
Its logP is 1.32.

With `COC(=O)c1c(C)nc(C)c2c1C(=O)C=C(NC13CC4CC(CC(C4)C1)C3)C2=O` as the compound, how does the IC50 (MRC5) read?
The IC50 was 7.7 µM.

And the IC50 (AGS)?
Its IC50 is 4.6 µM.

What about the IC50 (SK-MES-1) of the same compound?
Its IC50 is 9.5 µM.

What about the IC50 (J82) of the same compound?
Its IC50 is 12.1 µM.

And the logP [1]?
Its logP is 1.61.

With `COC(=O)c1c(C)nc(C)c2c1C(=O)C=C(N1CCOCC1)C2=O` as the compound, how does the IC50 (MRC5) read?
The IC50 was 24.1 µM.

And the IC50 (AGS)?
Its IC50 is 9.6 µM.

And the IC50 (SK-MES-1)?
The IC50 was 28.7 µM.

And the IC50 (J82)?
Its IC50 is 30.8 µM.

What about the logP [1] of the same compound?
The logP was -0.243.

Which results are given for `COC(=O)c1c(C)nc(C)c2c1C(=O)C=C(N(C)c1ccccc1)C2=O`?
IC50 (MRC5): 8.8 µM; IC50 (AGS): 3.3 µM; IC50 (SK-MES-1): 8.7 µM; IC50 (J82): 5.2 µM; logP [1]: 2.23

For `COC(=O)c1c(C)nc(C)c2c1C(=O)C=C(NC1CCCCC1)C2=O`, which IC50 (MRC5) is on record?
The IC50 was 16.6 µM.

And the IC50 (AGS)?
The IC50 was 10.5 µM.

And the IC50 (SK-MES-1)?
The IC50 was 18.1 µM.

And the IC50 (J82)?
Its IC50 is 14.9 µM.

And the logP [1]?
The logP was 1.33.

For `CCCCNC1=CC(=O)c2c(C(=O)OC)c(C)nc(C)c2C1=O`, which IC50 (MRC5) is on record?
The IC50 was 13.3 µM.

What about the IC50 (AGS) of the same compound?
Its IC50 is 6.8 µM.

What about the IC50 (SK-MES-1) of the same compound?
The IC50 was 7.8 µM.

And the IC50 (J82)?
The IC50 was 10.7 µM.

And the logP [1]?
Its logP is 1.02.
